Data reported in ChEMBL document CHEMBL3124932, “Design, synthesis and evaluation of genistein-O-alkylbenzylamines as potential multifunctional agents for the treatment of Alzheimer's disease” (Eur J Med Chem, 2014).

What was measured:
[1] = molecular target: Amyloid-beta precursor protein (Homo sapiens) (UniProt P05067); assay: Inhibition of self-induced amyloid beta (1 to 42) (unknown origin) aggregation after 24 hrs by thioflavin T fluorescence method
Summary of the method: (§1)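 HFIP-pretreated Aβ1-42 (25 µM final) incubated with compound (10–50 µM) in 50 mM phosphate pH 7.4 for 24 h at 37 °C, wells sealed. ThT in glycine-NaOH pH 8.5 added; fluorescence ex 446/em 490 nm. DMSO 12.5% final. Percent inhibition relative to peptide without inhibitor; triplicate, mean of 3 independent experiments.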

Mus musculus = assay: Cognition enhancing effect against scopolamine-induced memory deficit in po dosed Kunming mouse assessed as increase in latency time administered 1 hr before training followed by scopolamine challenge for 7 days measured after 24 hrs by step-down passive avoidance test; type: functional, organism-based
Summary of the method: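 Kunming mice, six weeks old, 18–22 g, either sex, n=10 per group. Oral dosing at 2, 6, 18 or 3, 9, 27 mg/kg in vegetable oil, 1 h before training; vehicle as negative control. Scopolamine (3 mg/kg i.p., in saline) given 30 min later. Behavioural testing after 7 days of treatment. Step-down training used a 0.5 mA, 2 s foot shock. Latency measured 24 h later, cut-off 300 s; mean ± SEM.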

[2] = Antioxidant activity assessed as trolox equivalent of APPH-induced radical scavenging activity at 1 to 10 uM preincubated for 15 mins followed by AAPH challenge measured every minute for 90 minutes by ORAC fluorescence assay; type: functional
Summary of the method: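 ORAC-FL in phosphate buffer pH 7.4. Samples (1–10 µM) preincubated with fluorescein (150 nM final) 15 min at 37 °C, then AAPH (12 mM final) added. Fluorescence (ex 485/em 535 nm) read each minute for 90 min. Net AUC over blank converted to Trolox equivalents using a 1–8 µM Trolox curve. Duplicates, at least 3 independent assays.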

[3] = molecular target: Amyloid-beta precursor protein (Homo sapiens) (UniProt P05067); assay: Induction of amyloid beta (1 to 42) (unknown origin) disaggregation assessed as reduction of Cu2+-induced amyloid beta fibril formation at 25 uM after 24 hrs by thioflavin T fluorescence method; parameters: scale not given: the % may be the effect or the level left
Summary of the method: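 Aβ1-42 (25 µM final, HFIP-pretreated) and Cu2+ (25 µM) in HEPES pH 6.6 with 150 mM NaCl, incubated 24 h at 37 °C. Test compound (25 µM final) then added for a further 24 h at 37 °C, wells sealed. Read by ThT in glycine-NaOH pH 8.5 (ex 446/em 490 nm). DMSO 12.5% final; triplicate.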

[4] = molecular target: Amyloid-beta precursor protein (Homo sapiens) (UniProt P05067); assay: Inhibition of Cu2+-induced amyloid beta (1 to 42) (unknown origin) aggregation at 25 uM after 24 hrs by thioflavin T fluorescence method
Summary of the method: (§2)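 Aβ1-42 (25 µM final, HFIP-pretreated) with an equimolar amount of Cu2+ (25 µM) in HEPES pH 6.6 with 150 mM NaCl. Incubated with or without compound (10–35 µM final) 24 h at 37 °C. ThT in glycine-NaOH pH 8.5 added, fluorescence ex 446/em 490 nm. DMSO 12.5% final. Percent inhibition relative to no-inhibitor wells; triplicate, mean of 3 independent experiments.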

Acetylcholinesterase [5] = molecular target: T1, Acetylcholinesterase (Electrophorus electricus, UniProt O42275); assay: Mixed-type inhibition of electric eel AchE using acetylthiocholine as substrate after 15 mins by Lineweaver-Burk plot analysis
Summary of the method: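 Purified eel AChE in 0.1 M phosphate pH 8.0 with DTNB. Three inhibitor concentrations preincubated with enzyme 15 min at 37 °C, then acetylthiocholine added at varied concentrations. Hydrolysis followed at 412 nm, with no-inhibitor controls. Lineweaver-Burk plots fitted by weighted least squares; slopes replotted against inhibitor concentration, Ki taken as the negative x-intercept.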

[6] = molecular target: Amyloid-beta precursor protein (Homo sapiens) (UniProt P05067); assay: Inhibition of Cu2+-induced amyloid beta (1 to 42) (unknown origin) aggregation after 24 hrs by thioflavin T fluorescence method; summary of the method: as §2
[7] = molecular target: Amyloid-beta precursor protein (Homo sapiens) (UniProt P05067); assay: Inhibition of self-induced amyloid beta (1 to 42) (unknown origin) aggregation at 25 uM after 24 hrs by thioflavin T fluorescence method; summary of the method: as §1
[8] = molecular target: Butyrylcholinesterase (Rattus norvegicus) (UniProt Q9JKC1); assay: Inhibition of rat serum BuChE using butyrylthiocholine iodide as substrate at 50 uM after 15 mins by Ellman's method
Summary of the method: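 Modified Ellman assay in phosphate buffer pH 7.4. Enzyme sources: AChE from 5% rat cortex homogenate, preincubated 5 min with iso-OMPA to block BuChE; BuChE from 25% rat serum. Substrates were acetylthiocholine or butyrylthiocholine iodide. Compounds incubated 15 min at 37 °C, then DTNB added; A405 read. IC50 derived; triplicate, 3 independent experiments; "no active" means under 5% inhibition at 50 µM.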

Acetylcholinesterase [9] = molecular target: Acetylcholinesterase (Homo sapiens, UniProt P22303); assay: Inhibition of human erythrocytes AchE using acetylthiocholine iodide as substrate after 15 mins by Ellman's method
Acetylcholinesterase [10] = molecular target: T1, Acetylcholinesterase; assay: Inhibition of electric eel AchE using acetylthiocholine iodide as substrate after 15 mins by Ellman's method
Acetylcholinesterase [11] = molecular target: T2, Acetylcholinesterase (Rattus norvegicus, UniProt P37136); assay: Inhibition of rat cortex homogenate AchE using acetylthiocholine iodide as substrate after 15 mins by Ellman's method
T2 sequence (P37136 whole entry): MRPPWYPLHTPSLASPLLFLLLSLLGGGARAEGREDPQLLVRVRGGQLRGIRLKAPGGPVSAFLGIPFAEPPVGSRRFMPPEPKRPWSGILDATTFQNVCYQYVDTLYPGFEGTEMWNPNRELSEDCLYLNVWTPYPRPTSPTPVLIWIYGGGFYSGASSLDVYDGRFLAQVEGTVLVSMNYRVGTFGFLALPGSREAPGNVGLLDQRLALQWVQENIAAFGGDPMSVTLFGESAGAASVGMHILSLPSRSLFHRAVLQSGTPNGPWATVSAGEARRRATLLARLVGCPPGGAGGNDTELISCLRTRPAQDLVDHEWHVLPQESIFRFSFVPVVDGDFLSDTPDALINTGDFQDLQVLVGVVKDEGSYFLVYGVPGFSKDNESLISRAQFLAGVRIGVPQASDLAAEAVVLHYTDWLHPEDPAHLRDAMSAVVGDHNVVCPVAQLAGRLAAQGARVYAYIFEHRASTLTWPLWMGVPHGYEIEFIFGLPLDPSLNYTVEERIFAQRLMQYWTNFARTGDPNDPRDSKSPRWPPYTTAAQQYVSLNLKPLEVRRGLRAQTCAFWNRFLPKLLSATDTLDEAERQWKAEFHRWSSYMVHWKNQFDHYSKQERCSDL

Sequence of Amyloid-beta precursor protein (Homo sapiens) (P05067 whole entry): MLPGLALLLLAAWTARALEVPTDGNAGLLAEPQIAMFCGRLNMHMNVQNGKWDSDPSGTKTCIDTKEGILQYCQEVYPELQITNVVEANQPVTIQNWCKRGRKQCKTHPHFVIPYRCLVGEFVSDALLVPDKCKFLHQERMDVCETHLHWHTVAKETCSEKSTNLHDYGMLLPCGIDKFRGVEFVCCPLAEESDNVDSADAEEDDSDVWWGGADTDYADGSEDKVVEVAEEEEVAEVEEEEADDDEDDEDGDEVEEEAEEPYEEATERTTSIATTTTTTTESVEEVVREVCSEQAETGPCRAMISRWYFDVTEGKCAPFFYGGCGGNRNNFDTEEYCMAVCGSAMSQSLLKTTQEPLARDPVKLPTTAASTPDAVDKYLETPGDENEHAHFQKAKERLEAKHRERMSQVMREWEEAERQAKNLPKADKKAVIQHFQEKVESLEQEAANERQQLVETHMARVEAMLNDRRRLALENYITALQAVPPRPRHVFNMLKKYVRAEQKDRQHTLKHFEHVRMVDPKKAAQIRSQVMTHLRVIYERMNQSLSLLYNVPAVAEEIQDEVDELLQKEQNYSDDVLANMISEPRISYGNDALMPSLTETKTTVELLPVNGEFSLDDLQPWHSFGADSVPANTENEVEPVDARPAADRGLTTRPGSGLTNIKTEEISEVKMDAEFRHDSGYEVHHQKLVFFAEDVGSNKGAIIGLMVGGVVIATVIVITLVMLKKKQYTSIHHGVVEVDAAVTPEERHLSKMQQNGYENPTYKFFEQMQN
T1 sequence (O42275 whole entry): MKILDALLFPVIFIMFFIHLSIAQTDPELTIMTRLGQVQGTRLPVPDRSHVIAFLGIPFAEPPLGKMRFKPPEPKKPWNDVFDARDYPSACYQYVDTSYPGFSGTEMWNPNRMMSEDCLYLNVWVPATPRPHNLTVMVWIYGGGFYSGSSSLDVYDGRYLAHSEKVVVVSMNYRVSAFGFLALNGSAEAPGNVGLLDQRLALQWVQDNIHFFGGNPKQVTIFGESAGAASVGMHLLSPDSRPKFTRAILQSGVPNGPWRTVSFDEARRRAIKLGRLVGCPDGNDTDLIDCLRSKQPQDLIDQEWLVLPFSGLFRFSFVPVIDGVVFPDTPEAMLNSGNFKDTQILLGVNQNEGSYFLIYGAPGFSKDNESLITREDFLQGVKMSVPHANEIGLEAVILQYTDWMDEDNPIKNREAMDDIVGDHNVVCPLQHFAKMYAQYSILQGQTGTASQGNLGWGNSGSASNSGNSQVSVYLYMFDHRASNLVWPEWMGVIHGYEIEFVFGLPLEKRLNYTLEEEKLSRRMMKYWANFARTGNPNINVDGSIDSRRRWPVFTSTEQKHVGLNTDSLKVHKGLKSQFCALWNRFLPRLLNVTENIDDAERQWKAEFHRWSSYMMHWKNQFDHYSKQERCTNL
Sequence of Acetylcholinesterase (Homo sapiens, UniProt P22303) (P22303 whole entry): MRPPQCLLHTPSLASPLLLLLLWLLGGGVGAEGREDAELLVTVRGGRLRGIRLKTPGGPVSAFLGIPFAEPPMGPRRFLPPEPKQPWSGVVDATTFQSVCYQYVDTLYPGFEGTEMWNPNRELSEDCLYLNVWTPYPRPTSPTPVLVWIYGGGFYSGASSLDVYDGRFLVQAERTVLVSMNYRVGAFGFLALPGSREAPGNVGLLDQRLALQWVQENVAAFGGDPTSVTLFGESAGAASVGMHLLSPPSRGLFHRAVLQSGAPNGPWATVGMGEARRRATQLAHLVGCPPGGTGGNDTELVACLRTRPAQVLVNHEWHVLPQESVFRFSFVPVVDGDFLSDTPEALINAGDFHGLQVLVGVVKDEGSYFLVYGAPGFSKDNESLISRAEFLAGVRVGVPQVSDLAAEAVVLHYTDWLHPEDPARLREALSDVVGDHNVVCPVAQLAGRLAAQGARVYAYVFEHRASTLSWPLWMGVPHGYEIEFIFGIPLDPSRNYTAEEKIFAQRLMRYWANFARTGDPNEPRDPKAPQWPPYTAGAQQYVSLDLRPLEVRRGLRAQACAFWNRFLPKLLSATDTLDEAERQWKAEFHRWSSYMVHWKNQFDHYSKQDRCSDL
Sequence of Butyrylcholinesterase (Rattus norvegicus) (Q9JKC1 as listed by the source): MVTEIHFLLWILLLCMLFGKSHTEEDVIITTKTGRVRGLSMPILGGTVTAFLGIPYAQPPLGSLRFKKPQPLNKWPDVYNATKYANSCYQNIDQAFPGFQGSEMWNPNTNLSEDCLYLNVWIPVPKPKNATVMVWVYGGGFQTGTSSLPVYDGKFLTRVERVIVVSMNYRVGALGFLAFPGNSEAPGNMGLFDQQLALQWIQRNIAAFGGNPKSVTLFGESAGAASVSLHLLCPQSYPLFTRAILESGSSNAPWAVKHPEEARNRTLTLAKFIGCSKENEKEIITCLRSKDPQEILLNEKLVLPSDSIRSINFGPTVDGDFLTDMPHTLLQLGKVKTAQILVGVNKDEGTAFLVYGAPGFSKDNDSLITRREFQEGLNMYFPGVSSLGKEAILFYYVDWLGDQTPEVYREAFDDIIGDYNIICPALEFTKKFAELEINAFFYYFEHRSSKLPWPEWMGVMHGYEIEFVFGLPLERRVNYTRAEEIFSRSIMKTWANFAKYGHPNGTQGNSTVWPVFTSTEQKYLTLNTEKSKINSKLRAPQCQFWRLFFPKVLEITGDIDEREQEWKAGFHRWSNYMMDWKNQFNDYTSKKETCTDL

CCN(CCCCOc1ccc(-c2coc3cc(OCCCCN(CC)Cc4ccccc4OC)cc(O)c3c2=O)cc1)Cc1ccccc1OC
inhibition [1]: Dose-dependent effect
Activity (Mus musculus): Dose-dependent effect
Activity [2]: 0.3
Activity [3]: 72.1%
inhibition [4]: 77.8%
Ki (Acetylcholinesterase [5]): 140 nM
inhibition [6]: Dose-dependent effect
inhibition [7]: 35%
inhibition [8]: 20%
IC50 (Acetylcholinesterase [9]): 350 nM
IC50 (Acetylcholinesterase [10]): 140 nM
IC50 (Acetylcholinesterase [11]): 90 nM
